Measured values published in paper PMC11707965 (Journal of Biomaterials Applications, 2024).
Like-named read-outs stand apart in the source and are kept apart here.

Legend:
[1] = system: Enterococcus faecalis ATCC 29212; assay: Broth macrodilution antimicrobial susceptibility; type: cell-based; conditions: E. faecalis ATCC 29212; two-fold dilution from 3% boric acid / 9% zinc borate
How it was run: (§1)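 Broth macrodilution run per CLSI recommendations in Cationized Mueller Hinton Broth. Ten tubes per strain held two-fold serial dilutions of boric acid (top 3%) or zinc borate (top 9%). MIC was read from the tubes. For MBC, every tube without growth was subcultured onto solid medium, and MBC was the lowest concentration giving no growth.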

[2] = system: Streptococcus pyogenes ATCC 19615; assay: Broth macrodilution antimicrobial susceptibility; type: cell-based; conditions: S. pyogenes ATCC 19615; two-fold dilution from 3% boric acid / 9% zinc borate
How it was run: as §1

[3] = system: Escherichia coli ATCC 25922; assay: Broth macrodilution antimicrobial susceptibility; type: cell-based; conditions: E. coli ATCC 25922; two-fold dilution from 3% boric acid / 9% zinc borate
How it was run: as §1

[4] = system: Aspergillus niger ATCC 16888; assay: Broth macrodilution antimicrobial susceptibility; type: cell-based; conditions: A. niger ATCC 16888; two-fold dilution from 3% boric acid / 9% zinc borate
How it was run: (§2)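 Fungal strains were tested by CLSI-based broth macrodilution in RPMI 1640. Each strain had ten tubes of two-fold serial dilutions starting at 3% boric acid or 9% zinc borate. Tubes showing no growth were plated onto solid media to find the lowest concentration without growth (MBC).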

[5] = system: Acinetobacter baumannii ATCC 19606; assay: Broth macrodilution antimicrobial susceptibility; type: cell-based; conditions: A. baumannii ATCC 19606; two-fold dilution from 3% boric acid / 9% zinc borate
How it was run: as §1

[6] = system: Proteus mirabilis ATCC 25933; assay: Broth macrodilution antimicrobial susceptibility; type: cell-based; conditions: P. mirabilis ATCC 25933; two-fold dilution from 3% boric acid / 9% zinc borate
How it was run: as §1

[7] = system: Candida albicans ATCC 10231; assay: Broth macrodilution antimicrobial susceptibility; type: cell-based; conditions: C. albicans ATCC 10231; two-fold dilution from 3% boric acid / 9% zinc borate
How it was run: as §2

[8] = system: Klebsiella pneumoniae ATCC 700603; assay: Broth macrodilution antimicrobial susceptibility; type: cell-based; conditions: K. pneumoniae ATCC 700603; two-fold dilution from 3% boric acid / 9% zinc borate
How it was run: as §1

[9] = system: Staphylococcus aureus ATCC 29213; assay: Broth macrodilution antimicrobial susceptibility; type: cell-based; conditions: S. aureus ATCC 29213; two-fold dilution from 3% boric acid / 9% zinc borate
[10] = system: L929 cells; assay: Cell migration test; type: cell-based, mouse; conditions: 24 h vs 0 h
How it was run: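 L929 fibroblasts (ATCC) were grown in DMEM with 10% FBS at 37°C and 5% CO₂. After the fourth passage they were seeded into 24-well plates at 2 × 10⁵ cells/ml and left 24 h to form a monolayer. Each well got one vertical scratch with a sterile pipette tip and was imaged at 0 h. Treatment followed (zinc borate 0.10–0.001 mM; boric acid 1000–0.001 mM), with re-imaging at 12 and 24 h (10x) to measure closure percentage.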

[11] = system: L929 (mouse fibroblast) cell line; assay: Cytotoxicity / cell viability by MTT method; type: cell-based; conditions: for IC50: read-out: IC50 dose that caused 50% decrease in cell proliferation, L929 cells, MTT
[12] = system: Pseudomonas aeruginosa ATCC 9027; assay: Broth macrodilution antimicrobial susceptibility; type: cell-based; conditions: P. aeruginosa ATCC 9027; two-fold dilution from 3% boric acid / 9% zinc borate
How it was run: as §1

[13] = system: L929 (mouse fibroblast) cell line; assay: Antioxidant ability: protection against H2O2 oxidative stress, MTT method; type: cell-based; conditions: read-out: EC50 dose, which increased the proliferative concentration by 50%, L929 cells, 0.4 mM H2O2 stress

## OB(O)O [Boric acid, Boric Acid]
[1]
  MIC (%): 1.5%
[2]
  MBC (%): 3%
  MIC (%): 0.0058%
[3]
  MBC (%): 1.5%
  MIC (%): 0.375%
[4]
  MBC (%): 0.1875%
[5]
  MIC (%): 0.375%
[6]
  MBC (%): 3%
  MIC (%): 0.75%
[7]
  MBC (%): 0.0058%
[8]
  MIC (%): 0.75%
[9]
  MBC (%): 0.75%
  MIC (%): 0.75%
[10]; 0.001 mM
  migration recovery (closure) percentage: 86.91%
[10]; 0.01 mM
  migration recovery (closure) percentage: 70.81%
[10]; 0.025 mM
  migration recovery (closure) percentage: 81.05%
[10]; 0.05 mM
  migration recovery (closure) percentage: 83.57%
[10]; 0.10 mM
  migration recovery (closure) percentage: 77.98%
[10]; 0.25 mM
  migration recovery (closure) percentage: 86.54%
[10]; 0.50 mM
  migration recovery (closure) percentage: 80.92%
[10]; 0.75 mM
  migration recovery (closure) percentage: 83.24%
[10]; 1 mM
  migration recovery (closure) percentage: 73.18%
[10]; 50 mM
  migration recovery (closure) percentage: 87.55%
[10]; 250 mM
  migration recovery (closure) percentage: 75.56%
[10]; 500 mM
  migration recovery (closure) percentage: 70.05%
[10]; 750 mM
  migration recovery (closure) percentage: 81.62%
[10]; 1000 mM
  migration recovery (closure) percentage: 62.46%
[11]; 0.001 mM-1000 mM, 24th, 48th, 72nd hours, except 100 mM and 500 mM at 24th hour, 100 mM at 48th hour
  Proliferative or inhibitory effect on L929 cells versus control: no significant proliferation or inhibition was observed
[12]
  MBC (%): no bactericidal effect
  MIC (%): 0.75%

## Zinc borate
[1]
  MBC (%): >9%
  MIC (%): 0.0351%
[2]
  MBC (%): 0.2812%
  MIC (%): 0.0175%
[3]
  MBC (%): 0.5625%
  MIC (%): 0.0351%
[13]; 24th hour
  EC50: 51 µM
[13]; 48th hour
  EC50: 15 µM
[13]; 72nd hour
  EC50: 11 µM
[4]
  MBC (%): >9%
[5]
  MBC (%): 9%
  MIC (%): 1.125%
[6]
  MBC (%): >9%
  MIC (%): 4.5%
[7]
  MBC (%): 0.0175%
[8]
  MBC (%): 2.25%
  MIC (%): 0.1406%
[9]
  MBC (%): 4.5%
[10]; 0.025 mM
  migration recovery (closure) percentage: 88.13%
[11]; 24th hour
  IC50: 133 µM
[11]; 48th hour
  IC50: 197 µM
[11]; 72nd hour
  IC50: 142 µM
